Compound activity deposited in PubChem by Broad Institute.
SIRT5 block: inhibitors of human sirtuin-5 desuccinylase | Q9NXA8 | Purified SirT5, succinyl-peptide AMC, trypsin-coupled fluorescence | inhibition, % at 15 µM | 330,000 tested, 1.1% active | AID 652115; in the data active = inhibition above about 15%
Ecoli rRNA inh: selective bacterial rRNA inhibition in E. coli; E. coli WT GFP vs humanized-ribosome RFP mutants, fluorescence, 24 h; active compounds read low; DMSO median 0, no signal -100; GFP signal change (wild-type ribosome), % (no concentration beside the values); 350,000 tested, 1.6% active;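 active = significant combined selectivity score with lowered wild-type GFP, culture density cut under 30%, mutant RFP and density less affected; inactive = any of these conditions unmet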
FN deposition inh: fibronectin deposition inhibition; AH1F fibroblasts, Alexa488-fibronectin deposition fluorescence, overnight; inhibition, % at 12.6 µM; 350,000 tested, 0.086% active;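 active = mean inhibition across replicates of 30% or more, regardless of how many single replicates reach that level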;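 note: positive control wells lacked labelled fibronectin entirely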
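Measured by – fluorescence 485/525 nm · System – AH1F fibroblast monolayer, labelled fibronectin deposition · Amount – 10000 cells per well · Buffer or medium – serum-reduced DMEM (2% serum) · Doses – single dose, pinned · Also added – fluorescent fibronectin at 24 nM final · Schedule – 1 h cell attachment, overnight exposure to compound and label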
E-sel inducer: E-selectin induction on HUVECs; 260,000 tested, 0.37% active; AID 686992; activation, % at 7.58 µM; P16581; HUVEC E-selectin immunofluorescence imaging; normalized: neutral wells 0, TNF-alpha wells 100;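 active = mean E-selectin-positive cell signal at least 10% of the positive control, reached in at least 60% of replicates, without over 20% cell loss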
Target sequence (P16581 whole entry, looked up): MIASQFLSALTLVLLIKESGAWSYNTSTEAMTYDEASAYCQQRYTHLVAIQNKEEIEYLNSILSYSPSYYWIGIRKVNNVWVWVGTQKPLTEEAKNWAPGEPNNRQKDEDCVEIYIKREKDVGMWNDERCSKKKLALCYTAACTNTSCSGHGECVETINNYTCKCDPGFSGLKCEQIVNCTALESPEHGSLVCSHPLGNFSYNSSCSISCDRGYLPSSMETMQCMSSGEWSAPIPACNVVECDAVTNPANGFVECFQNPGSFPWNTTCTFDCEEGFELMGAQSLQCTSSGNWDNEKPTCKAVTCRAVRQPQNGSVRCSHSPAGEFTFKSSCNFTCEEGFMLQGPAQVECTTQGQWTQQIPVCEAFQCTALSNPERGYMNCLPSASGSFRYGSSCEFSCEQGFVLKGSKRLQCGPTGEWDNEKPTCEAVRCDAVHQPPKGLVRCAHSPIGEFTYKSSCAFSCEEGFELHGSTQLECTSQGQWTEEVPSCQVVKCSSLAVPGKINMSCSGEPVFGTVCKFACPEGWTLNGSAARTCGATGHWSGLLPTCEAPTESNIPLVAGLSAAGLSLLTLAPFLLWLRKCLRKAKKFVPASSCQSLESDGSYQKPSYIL
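System: HUVEC / Compound: single concentration / Signal: immunofluorescence imaging / Read-out: percent E-selectin-positive cells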
C2C12 statin: protects C2C12 myotubes from simvastatin toxicity. ATP luminescence, 48 h; scaled: DMSO 0, geranylgeraniol control 100. rescue of ATP level, % at 7.49 µM. 330,000 tested, 0.78% active;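 active = mean ATP rescue above about 67%, or every replicate alone reaching that limit, limit read from the data, passing the limit was not always enough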;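 note: myotubes were challenged with 10 µM simvastatin during compound exposure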
FGF22 binding: shifts melting point of recombinant human FGF22 | Q9HCT0 | recombinant FGF22 thermal shift, SYPRO orange fluorescence; percent of sucrose octasulfate shift, DMSO zero | activity (Tm shift, normalised), % at 9.99 µM | 340,000 tested, 1.5% active;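 active = mean Tm shift, scaled 0 neutral to 100 positive control, at about 1.3% or above, every replicate too, limit read from the data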
Numbers without * were called inactive; / = no result given; ! = a repeat was not active. This is a sample that favours compounds with a hit; in the whole collection about 4% have one here.

SMILES | SIRT5 block | Ecoli rRNA inh | FN deposition inh | E-sel inducer | C2C12 statin | FGF22 binding
O=C(COC(=O)C1CC2C=CC1C2)NCc1ccco1 (centres undefined) | / | / | / | / | 101* | /
CC(C)C#Cc1cnc2c(c1)C(=O)N([C@H](C)CO)C[C@@H](C)[C@H](CN(C)C(=O)c1cnccn1)O2 | -3 | -4 | -6 | 0 | -3 | 1
N#Cc1ccc(-c2nc3ccc(Br)cn3c2Cc2cccc(F)c2)cc1 | -3 | / | -3 | / | 4 | 0
COc1ccc(NC(=O)CSc2nnc(-c3ccccc3)n2Cc2ccco2)c(OC)c1 | / | / | / | / | 14 | /
Cn1c(N)c(C(=O)COC(=O)Cc2ccc(Cl)c(Cl)c2)c(=O)n(C)c1=O | 1 | -35* | -15 | / | 1 | 0
COc1ccc(-n2nnnc2SCC(=O)N(C)C2CCS(=O)(=O)C2)cc1 (centres undefined) | / | 6 | -9 | 0 | / | 43*
COCC(=O)N1CC(=O)N2[C@H](C1)[C@@H](c1ccc(-c3cccnc3)cc1)[C@@H]2CO | / | -2 | -2 | / | / | /
COc1cc(-c2nc3cnccn3c2Nc2ccc(C)cc2)ccc1O | 0 | -41* | / | / | 29 | 0
C=CCOC(=O)[C@@H]1[C@H]2C(=O)O[C@H](c3ccccc3)[C@H](c3ccccc3)N2[C@H](c2ccc(OCCOC(=O)[C@@H]3C[C@@H]4C(=O)N[C@@H](Cc5ccccc5)C(=O)N4[C@@H]3c3ccc(O)cc3)cc2)[C@@]12C(=O)Nc1ccc(I)cc12 | 19* | / | / | / | / | 0
C=CCOC(=O)[C@H]1[C@@H]2C(=O)O[C@@H](c3ccccc3)[C@@H](c3ccccc3)N2[C@@H](c2ccc(OCCOC(=O)[C@@H]3C[C@@H]4C(=O)N[C@@H](Cc5ccccc5)C(=O)N4[C@@H]3c3ccc(O)cc3)cc2)[C@]12C(=O)Nc1ccc(I)cc12 | -3 | / | / | / | / | 0
C[C@H]1CN([C@@H](C)CO)C(=O)c2cc(NC(=O)Cn3cnnn3)ccc2O[C@H]1CN(C)C(=O)Nc1ccc(C(F)(F)F)cc1 | 4 | -3 | / | -2 | -8 | -1
COc1cc(C2C(C#N)=C(N)Oc3c2ccc2ccccc32)ccc1OCC(=O)Nc1ccc(C)cc1 (centres undefined) | 20* | / | -3 | -1 | -14 | 0
CCc1c(C)nc(N2CCN(c3ccc(F)cc3)CC2)[nH]c1=O | 0 | 4 | 7 | 0 | -6 | 0
CCCNC(=O)N1CCC2(CC1)CN(C(=O)CC1CC1)[C@@H](CO)c1[nH]c3cc(OC)ccc3c12 | -4 | -2 | / | 0 | / | 0
COc1cccc(/C=N/NC(=O)c2c(-c3ccccc3)noc2C)c1OC | -10 | -20* | 9 | / | 1 | 0
CCc1nn2cc(C(=O)c3cc(Cl)ccc3O)cnc2c1-c1ccc(F)cc1 | -4 | -18* | 3 | 0 | / | 0
Cc1ccc(S(=O)(=O)NCC[C@H]2CC[C@@H](NC(=O)c3ccccn3)[C@H](CO)O2)cc1 | -2 | 0 | / | -1 | -1 | -1
Cc1[nH]nc(N2CCCCC2)c1[N+](=O)[O-] | / | / | -1 | / | 0 | /
O=C(CSc1ncn(-c2ccccc2)n1)Nc1ccc2c(c1)OCCO2 | / | / | / | / | 101* | /
COc1ccc(CNC(=O)C2CCN(S(=O)(=O)c3ccc4c(c3)C(C)(C)C(=O)N4C)CC2)cc1 | / | 4 | 5 | 0 | 86* | 0
CCOC(=O)c1ccc2c(c1)nc(COc1ccc(OC)cc1)n2CC | / | / | / | / | 107* | /
C[C@@H](O)C#Cc1cnc2c(c1)C(=O)N([C@@H](C)CO)C[C@H](C)[C@H](CN(C)C(=O)Nc1ccc(C(F)(F)F)cc1)O2 | -2 | 2 | 2 | -1 | -2 | 0
C[C@@H]1CN([C@H](C)CO)C(=O)c2cc(NC(=O)CCN3CCOCC3)ccc2O[C@@H]1CN(C)C(=O)Nc1ccc2c(c1)OCO2 | -5 | 2 | / | -3 | -9 | 0
COc1ccc(S(=O)(=O)N(C)C[C@H]2Oc3c(NC(=O)Nc4c(C)noc4C)cccc3C(=O)N([C@@H](C)CO)C[C@H]2C)cc1 | 1 | 2 | 10 | 175*! | 1 | 0
O=C1N/C(=N/S(=O)(=O)Cc2ccccc2)S/C1=C/c1ccc2c(c1)OCO2 | 3 | -40* | 1 | / | -3 | 0
